The source of these data is ChEMBL document CHEMBL4196108, “5-Aroylindoles Act as Selective Histone Deacetylase 6 Inhibitors Ameliorating Alzheimer's Disease Phenotypes” (J Med Chem, 2018).

Series [1] addresses T1, Protein deacetylase HDAC6 (Homo sapiens) (UniProt Q9UBN7).
T1 sequence (whole entry): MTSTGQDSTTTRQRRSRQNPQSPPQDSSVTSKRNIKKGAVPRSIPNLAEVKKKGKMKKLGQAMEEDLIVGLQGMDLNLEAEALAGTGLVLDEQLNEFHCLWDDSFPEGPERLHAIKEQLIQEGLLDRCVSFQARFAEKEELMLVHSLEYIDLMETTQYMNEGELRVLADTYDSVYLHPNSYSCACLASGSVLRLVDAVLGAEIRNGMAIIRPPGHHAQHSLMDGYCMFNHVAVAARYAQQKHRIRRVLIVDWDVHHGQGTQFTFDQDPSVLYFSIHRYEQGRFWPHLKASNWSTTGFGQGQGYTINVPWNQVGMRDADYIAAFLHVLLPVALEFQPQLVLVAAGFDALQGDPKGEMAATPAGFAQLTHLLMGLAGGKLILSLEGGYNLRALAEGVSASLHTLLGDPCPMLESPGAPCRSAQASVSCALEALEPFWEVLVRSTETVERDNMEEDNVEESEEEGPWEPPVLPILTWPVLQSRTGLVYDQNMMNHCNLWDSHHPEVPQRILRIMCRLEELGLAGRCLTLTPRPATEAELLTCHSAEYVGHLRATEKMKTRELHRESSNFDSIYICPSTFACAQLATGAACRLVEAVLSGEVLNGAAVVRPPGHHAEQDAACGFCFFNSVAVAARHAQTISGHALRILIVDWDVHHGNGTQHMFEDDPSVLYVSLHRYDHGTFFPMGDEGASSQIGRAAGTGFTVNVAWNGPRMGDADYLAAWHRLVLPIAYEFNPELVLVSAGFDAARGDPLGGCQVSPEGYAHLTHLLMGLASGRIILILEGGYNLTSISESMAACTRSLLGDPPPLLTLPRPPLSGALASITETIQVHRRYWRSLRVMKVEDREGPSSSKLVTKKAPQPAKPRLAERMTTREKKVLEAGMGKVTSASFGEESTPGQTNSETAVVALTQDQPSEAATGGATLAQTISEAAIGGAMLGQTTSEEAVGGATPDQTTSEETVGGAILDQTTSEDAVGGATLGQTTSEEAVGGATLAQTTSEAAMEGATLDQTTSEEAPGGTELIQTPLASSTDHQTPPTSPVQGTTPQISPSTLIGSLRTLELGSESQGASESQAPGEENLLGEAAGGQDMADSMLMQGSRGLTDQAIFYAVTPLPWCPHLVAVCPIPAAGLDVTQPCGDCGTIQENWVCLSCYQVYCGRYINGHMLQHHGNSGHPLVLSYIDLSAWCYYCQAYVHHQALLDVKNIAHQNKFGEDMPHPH
The experiment in a line: Inhibition of HDAC6 in human SH-SY5Y cells transfected with pCAX FLAG APP and pRK5-EGFP-Tau P301L plasmids assessed as inhibition of Tau P301L mutant phosphorylation at Ser404 residue at 1 uM after 24 hrs by Western blot analysis. The class given is cell-based. In outline:
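SH-SY5Y or Neuro-2a cells cotransfected 24 h with pCAX APP695 and pRK5-EGFP-Tau P301L, then treated 24 h at 1 µM. 20 µg lysate protein immunoblotted for APP and phospho-tau Ser396/Ser404. Mean ± STD of three independent experiments; Student's t-test.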

Series [2] deals with T1, Protein deacetylase HDAC6 (Homo sapiens). Put plainly: Inhibition of HDAC6 in human SH-SY5Y cells transfected with pCAX FLAG APP and pRK5-EGFP-Tau P301L plasmids assessed as reduction in Tau P301L mutant level in cytosol at 1 uM after 24 hrs by Western blot analysis. The class given is cell-based. In outline:
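Cotransfected SH-SY5Y cells (1 × 10^7) treated 24 h at 1 µM, lysed in sucrose/HEPES pH 7.2 buffer; 190,000 g supernatant = cytosol. Pellet treated with 5 µM nocodazole, re-spun; residual pellet extracted with sodium carbonate pH 11.5 and washed in 1% SDS to give aggregate fraction. Equal protein by SDS-PAGE immunoblot.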

Series [3] shares this target. Put plainly: Inhibition of HDAC6 in human SH-SY5Y cells transfected with pCAX FLAG APP and pRK5-EGFP-Tau P301L plasmids assessed as increase in HSP70 protein expression at 1 uM after 24 hrs by Western blot analysis. The format is cell-based. Put shortly:
(§1)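 SH-SY5Y and Neuro-2a cells cotransfected 24 h with APP695/Tau P301L plasmids, treated 24 h at 1 µM (ACY-1215 reference). 30 µg lysate immunoprecipitated overnight at 4 °C with anti-HDAC6 or anti-acetyl-lysine antibodies plus protein A/G beads, run on 8% SDS-PAGE, probed for Hsp90; Hsp70 by immunoblot. Three independent experiments.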

The test system of series [4] is Mus musculus. The experiment in a line: Toxicity in Balb/c mouse assessed as increase in body weight at 100 to 1000 mg/kg/day, ip administered for 6 days followed by 1 week recovery. The format is organism-based. Particulars: in vivo. Put shortly: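 Male Balb/c mice given 100, 500 or 1000 mg/kg/day i.p. for 6 days, then 1 week recovery; six vehicle-injected mice as controls. Body weight and survival recorded daily.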

Series [5] concerns Mus musculus. Put plainly: In vivo inhibition of HDAC6 in 3xTg-AD transgenic mouse brain hippocampal CA1 region assessed as downregulation of scopolamine-mediated increase in Tau phosphorylation at Ser396 residue at 50 mg/kg, po administered daily for 3 months by immunohistochemical analysis. The class given is functional, organism-based. In outline:
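Female 3xTg-AD mice, standard diet to 6 months of age, then 50 mg/kg orally once daily for three months; memantine 30 mg/kg in water as comparator. Brains removed and hippocampal CA1 sections immunostained for acetyl-α-tubulin and phospho-tau Ser396 and Ser404. Mean ± STD; one-way ANOVA.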

For series [6], the target named is T1, Protein deacetylase HDAC6 (Homo sapiens). Put plainly: Inhibition of HDAC6 binding to HSP90 in human SH-SY5Y cells transfected with pCAX FLAG APP and pRK5-EGFP-Tau P301L plasmids at 1 uM after 24 hrs by coimmunoprecipitation analysis. The format is cell-based. In outline: as §1
In series [7] the test system is Mus musculus. The experiment in a line: In vivo inhibition of HDAC6 in 3xTg-AD transgenic mouse brain hippocampal CA1 region assessed as downregulation of scopolamine-mediated increase in Tau phosphorylation at Ser404 residue at 50 mg/kg, po administered daily for 3 months by Western blot analysis. The format is functional, organism-based. Put shortly:
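Female 3xTg-AD mice, fed standard diet to 6 months of age, then dosed orally at 50 or 100 mg/kg once daily for three months. Brains removed; hippocampal tissue lysates immunoblotted for acetyl-α-tubulin and phospho-tau Ser396 and Ser404. Mean ± STD; one-way ANOVA.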

In series [8] the test system is Rattus norvegicus. The experiment in a line: Reversal of scopolamine-induced spatial memory impairment in Wistar rat assessed as decrease in transfer latency time at 25 mg/kg, po administered once daily for 1 week followed by scopolamine challenge 90 mins prior to test by elevated plus maze test. The format is functional, organism-based. Put shortly: (§2)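 Male Wistar rats, 7 weeks old, dosed orally at 25 mg/kg in 1% carboxymethyl cellulose/0.5% Tween 80 once daily. Scopolamine 1 mg/kg i.p. 90 min before test trial (controls excluded). Morris water maze (hidden platform escape latency), elevated plus maze (started at open-arm end, time to closed arm), then CA1 phospho-tau Ser396/Ser404 immunohistochemistry.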

Series [9] has as its system Rattus norvegicus. Put plainly: Reversal of scopolamine-induced spatial memory impairment in Wistar rat assessed as reduction in escape latency in hidden platform at 25 mg/kg, po administered once daily for 1 week followed by scopolamine challenge 90 mins prior to test by Morris water maze test. The class given is functional, organism-based. In outline:
as §2

The source made the active and inactive calls. The rule behind the calls is not given here.

For `COc1ccc(C(=O)c2ccc3c(ccn3Cc3ccc(C(=O)NO)cc3)c2)cc1`, the inhibition result (in series [1]; in series [2]; in series [3]; in the series with Mus musculus [5]; in series [6]; in the series with Mus musculus [7]) was “Active” each time. In addition, the Activity result in the series on Mus musculus [4] is on record as “Non-Toxic”. In addition, the outcome with Rattus norvegicus [8] and in the series with Rattus norvegicus [9] was Active.
